Screens (PubChem BioAssay)
KCNK3 inh: human KCNK3 channel inhibition, primary screen; O14649; CHO-KCNK3 thallium flux, FluxOR fluorescence; hits give low values; B-score at 10 µM; 340,000 compounds, 0.84% hits; AID 602410;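 active means B-score under library mean minus 4 SD, starting fluorescence ratio at most library mean plus 5 SD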;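 further: more negative B-score means stronger inhibition of thallium flux through KCNK3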
hERG rescue: shields human hERG channel from block by proarrhythmic agents | 310,000 compounds, 0.51% hits | AID 1511 | activation (rescue from dofetilide block), less the hit threshold, % at 10 µM | Q12809 | CHO-hERG, FluxOR thallium flux, dofetilide IC70 present;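 active means activation above the mean of controls blocked by dofetilide plus 5 SD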;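 further: thallium influx through hERG after potassium depolarization seen as dye fluorescence rise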
Target sequence (Q12809 whole entry, looked up): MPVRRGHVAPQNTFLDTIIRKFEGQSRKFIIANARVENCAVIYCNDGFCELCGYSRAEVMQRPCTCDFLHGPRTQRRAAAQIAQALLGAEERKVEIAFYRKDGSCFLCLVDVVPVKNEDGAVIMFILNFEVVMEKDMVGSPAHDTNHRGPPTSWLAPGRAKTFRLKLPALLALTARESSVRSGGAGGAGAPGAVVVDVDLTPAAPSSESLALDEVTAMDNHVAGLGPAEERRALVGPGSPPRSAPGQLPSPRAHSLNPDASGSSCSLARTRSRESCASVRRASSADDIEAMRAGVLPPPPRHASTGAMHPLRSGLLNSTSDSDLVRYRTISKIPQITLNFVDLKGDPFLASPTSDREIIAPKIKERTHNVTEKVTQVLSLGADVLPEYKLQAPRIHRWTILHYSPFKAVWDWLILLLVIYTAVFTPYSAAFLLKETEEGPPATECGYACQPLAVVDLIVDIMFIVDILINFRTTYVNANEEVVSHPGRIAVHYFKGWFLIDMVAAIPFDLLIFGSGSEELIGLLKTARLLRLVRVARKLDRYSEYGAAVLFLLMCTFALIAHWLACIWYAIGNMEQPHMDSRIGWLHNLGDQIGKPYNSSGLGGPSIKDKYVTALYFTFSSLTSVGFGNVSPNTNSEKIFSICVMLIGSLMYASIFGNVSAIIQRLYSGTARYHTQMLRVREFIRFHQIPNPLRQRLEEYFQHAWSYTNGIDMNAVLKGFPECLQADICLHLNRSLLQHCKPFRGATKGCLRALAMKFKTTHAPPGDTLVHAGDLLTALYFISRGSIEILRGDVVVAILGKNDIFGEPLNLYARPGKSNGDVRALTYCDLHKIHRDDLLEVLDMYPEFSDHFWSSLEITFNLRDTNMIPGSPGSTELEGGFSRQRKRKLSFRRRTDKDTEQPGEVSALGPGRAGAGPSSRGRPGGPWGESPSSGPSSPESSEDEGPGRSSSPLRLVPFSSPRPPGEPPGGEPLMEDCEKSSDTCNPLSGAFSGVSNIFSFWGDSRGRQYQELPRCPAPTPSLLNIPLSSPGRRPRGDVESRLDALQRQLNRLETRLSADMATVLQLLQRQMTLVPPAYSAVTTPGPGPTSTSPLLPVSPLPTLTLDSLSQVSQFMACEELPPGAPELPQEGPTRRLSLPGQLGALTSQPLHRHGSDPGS
KCNQ1 pot: human KCNQ1 channel potentiation or activation | P51787 | CHO-K1 KCNQ1, thallium flux FluxOR fluorescence; hits give high values | B-score at 10 µM | 310,000 compounds, 0.35% hits;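 active means fluorescence ratio B-score, a plate-corrected score, at least three library SD, with initial intensity B-score within 5 SD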
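Medium – assay buffer, equal DMSO in all wells · Material – CHO-K1 cell line with stable KCNQ1 potassium channel expression · Signal – kinetic FluxOR thallium fluorescence, 10-s 1-Hz baseline, 110-s post-stimulus read · Compound – single concentration per compound, DMSO matched to controls · Schedule – 37 °C overnight plating, 90-min dark dye load, 20-min compound pretreatment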
KCNK9 block: inhibitors of human KCNK9 two-pore domain potassium channel. B-score at 10 µM. HEK293 KCNK9, FluxOR thallium flux fluorescence; hits give low values. 310,000 compounds, 1.2% hits. AID 488922;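 active means ratio B-score over 3 SD below the library mean, with starting fluorescence within 5 SD of its mean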;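 further: negative B-score means less thallium flux so channel inhibition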
KCNQ1 block: human KCNQ1 channel inhibition. AID 2642. P51787. B-score at 10 µM. CHO-K1 KCNQ1, FluxOR thallium flux fluorescence; hits give high values. 310,000 compounds, 1.3% hits;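 active means compounds whose thallium flux B-score, printed positive for inhibition, exceeds three library SD while starting fluorescence stays within three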;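 further: channel opened by potassium depolarization with thallium stimulus after 20 min compound exposure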
Starred values were filed as active, the others as inactive. The list is not random: actives were taken first. Their share in the collection is about 3.1%.

Results for O=C(Cn1c(=O)oc2ccccc21)Nc1ccc(Br)cc1 ?
KCNK3 inh: inactive; hERG rescue: -0.8; KCNQ1 pot: inactive; KCNK9 block: inactive; KCNQ1 block: inactive

What do the screens show for `CC1CCCC(C)N1CC(O)Cn1c2ccccc2c2ccccc21` (centres undefined)?
KCNK3 inh: inactive; hERG rescue: -12.1; KCNQ1 pot: inactive; KCNK9 block: inactive; KCNQ1 block: inactive

Results for Cc1cc(Sc2nc(N)ncc2[N+](=O)[O-])ncn1 ?
KCNK3 inh: inactive; hERG rescue: -15.5; KCNQ1 pot: inactive; KCNK9 block: inactive; KCNQ1 block: inactive

Results for CCOC(=O)CSc1nc2c(sc(=S)n2Cc2ccco2)c(=O)n1-c1ccccc1 ?
KCNK3 inh: -11.4*; hERG rescue: -5.3; KCNQ1 pot: inactive; KCNK9 block: inactive; KCNQ1 block: inactive

What do the screens show for `COc1ccc(NC(=O)N(C)C[C@H]2Oc3ccc(NC(=O)Cc4ccccc4)cc3CC(=O)N([C@H](C)CO)C[C@H]2C)cc1`?
KCNK3 inh: inactive

How did Cc1cc2nc(-c3ccc(SCc4ccccc4C#N)nc3)[nH]c2cc1C do in these assays?
KCNK3 inh: inactive; hERG rescue: -0.5; KCNQ1 pot: inactive; KCNK9 block: inactive; KCNQ1 block: 7*

Results for CCC(C(=O)Nc1ccc([N+](=O)[O-])cn1)c1ccccc1 (centres undefined) ?
KCNK3 inh: inactive; hERG rescue: -3.7; KCNQ1 pot: inactive; KCNK9 block: inactive; KCNQ1 block: inactive

Results for CCN(CC)CC(=O)Nc1ccc2c(c1)Nc1ccccc1CC2 ?
KCNK3 inh: inactive; hERG rescue: -2.4; KCNQ1 pot: 8*; KCNK9 block: inactive; KCNQ1 block: inactive

What do the screens show for `O=C(CSc1nnc(SCc2cccc3ccccc23)s1)c1ccc2c(c1)OCO2`?
KCNK3 inh: inactive; hERG rescue: -7.5; KCNQ1 pot: 8*; KCNK9 block: inactive; KCNQ1 block: inactive

Results for C[C@H](CO)N1C[C@H](C)[C@@H](CN(C)S(=O)(=O)c2cn(C)cn2)Oc2ccc(NS(=O)(=O)c3ccccc3)cc2C1=O ?
KCNK3 inh: inactive

What do the screens show for `CC12CCC(=O)N1C(C(=O)Nc1nnc(SCc3ccc(F)cc3)s1)CS2` (centres undefined)?
KCNK3 inh: inactive; hERG rescue: -6.0; KCNQ1 pot: inactive; KCNK9 block: inactive; KCNQ1 block: inactive

How did Cc1ccc(C(C)NC(=O)c2ccncc2)cc1C (centres undefined) do in these assays?
KCNK3 inh: inactive; hERG rescue: -11.1; KCNQ1 pot: inactive; KCNK9 block: inactive; KCNQ1 block: inactive

What do the screens show for `COC(=O)c1ccccc1NC(=S)NC(=O)c1ccc2c(c1)OCO2`?
KCNK3 inh: inactive; hERG rescue: -8.5; KCNQ1 pot: inactive; KCNK9 block: inactive; KCNQ1 block: inactive

How did O=c1c(O)c(-c2cccs2)oc2ccc(Cl)cc12 do in these assays?
KCNK3 inh: inactive; hERG rescue: 34.8*; KCNQ1 pot: 72*; KCNK9 block: inactive; KCNQ1 block: inactive

Results for CC(=O)N1CCc2cc(S(=O)(=O)N3CCOCC3)ccc21 ?
KCNK3 inh: inactive; hERG rescue: -6.4; KCNQ1 pot: inactive; KCNK9 block: inactive; KCNQ1 block: inactive

Results for Cc1c(C)c(C)c(S(=O)(=O)NCCC(=O)N2CCN(Cc3ccc(C#N)cc3)CC2)c(C)c1C ?
KCNK3 inh: inactive

Results for O=S(=O)(Nc1ncccn1)c1ccc(F)cc1 ?
KCNK3 inh: inactive; hERG rescue: -3.4; KCNQ1 pot: inactive; KCNK9 block: inactive; KCNQ1 block: inactive

What do the screens show for `CCCc1cc(-c2nc(-c3ccc(Cl)cc3)cs2)ccn1`?
KCNK3 inh: inactive; hERG rescue: -10.9; KCNQ1 pot: inactive; KCNK9 block: -6.61*; KCNQ1 block: inactive

Results for COc1cccc(CNC(=O)CCNS(=O)(=O)c2ccc(C)cc2)c1 ?
KCNK3 inh: inactive; hERG rescue: -4.6; KCNQ1 pot: inactive; KCNK9 block: inactive; KCNQ1 block: inactive

How did CCN(c1ccccc1)S(=O)(=O)c1cc(C(=O)NCC(c2ccc(OC)cc2)N(C)C)ccc1C (centres undefined) do in these assays?
KCNK3 inh: inactive

Results for O=C(NC(=S)N1CCN(C/C=C/c2ccccc2)CC1)c1ccc(F)cc1 ?
KCNK3 inh: inactive; hERG rescue: 0.6; KCNQ1 pot: 8*; KCNK9 block: inactive; KCNQ1 block: inactive

How did CC(CCc1ccc(O)cc1)NC(c1ccccc1)c1ccc(Cl)cc1 (centres undefined) do in these assays?
KCNK3 inh: inactive; hERG rescue: -23.5; KCNQ1 pot: inactive; KCNK9 block: inactive; KCNQ1 block: 12*

How did Cc1ccc(/C=C/C2=Cc3c(sc(NC(=O)CSc4n[nH]c(N)n4)c3C#N)C(C)(C)C2)o1 do in these assays?
hERG rescue: -15.0; KCNQ1 pot: inactive; KCNK9 block: inactive; KCNQ1 block: 6*

What do the screens show for `CCN(C(=O)c1cc2c(=O)[nH]c3ccc(C)cc3c2s1)c1ccccc1F`?
KCNK3 inh: inactive; hERG rescue: 9.2*; KCNQ1 pot: 26*; KCNK9 block: inactive; KCNQ1 block: inactive

Results for Cc1ccc(OCC(=O)NNC(=S)NC(=O)c2ccc(Br)o2)c(C)c1 ?
KCNK3 inh: inactive; hERG rescue: -9.3; KCNQ1 pot: 69*; KCNK9 block: inactive; KCNQ1 block: inactive

What do the screens show for `CCn1c(SCC(=O)OC)nc2sc3c(c2c1=O)CCC3`?
KCNK3 inh: inactive; hERG rescue: -2.7; KCNQ1 pot: inactive; KCNK9 block: inactive; KCNQ1 block: inactive

How did C[C@H]1CC[C@H]2C(=O)N3[C@H](c4ccccc4Br)[C@@H](C)CC[C@H]3C(=O)N2[C@@H]1c1ccccc1Br do in these assays?
hERG rescue: -9.9; KCNQ1 pot: inactive; KCNK9 block: -9.59*; KCNQ1 block: inactive

Results for C=C(C)Cn1c(C)cc(C)c(S(=O)(=O)c2ccc(C)cc2)c1=O ?
KCNK3 inh: inactive; hERG rescue: -6.5; KCNQ1 pot: inactive; KCNK9 block: -7.2*; KCNQ1 block: inactive

What do the screens show for `COC(=O)c1sc(NC(=S)NC(=O)c2cccc(C)c2)nc1C`?
KCNK3 inh: inactive; hERG rescue: 6.2*; KCNQ1 pot: inactive; KCNK9 block: inactive; KCNQ1 block: inactive

Results for CCN(C[C@H]1N[C@@](CC)(C(=O)OC)[C@H]2C(=O)N(Cc3ccccc3)C(=O)[C@@H]12)S(=O)(=O)c1ccc(OC(F)(F)F)cc1 ?
KCNK3 inh: inactive

How did CC1=NN(/C(=N\c2nnc(C)s2)Nc2ccc(C(C)(C)C)cc2)[C@H](c2ccc(C)cc2)S1 do in these assays?
KCNK3 inh: inactive; hERG rescue: -4.6; KCNQ1 pot: inactive; KCNK9 block: inactive; KCNQ1 block: 8*

How did O=C(N/N=C/c1cccnc1)c1ccccc1OCc1ccc(Cl)cc1 do in these assays?
hERG rescue: -4.5; KCNQ1 pot: inactive; KCNK9 block: -6.87*; KCNQ1 block: inactive
